Laboratory results published in ChEMBL document CHEMBL3632558, “Synthesis, antimycobacterial and antibacterial activity of l-[(1R,2S)-2-fluorocyclopropyl]naphthyridone derivatives containing an oxime-functionalized pyrrolidine moiety” (2015).
≈ marks a conversion by molar mass, not a printed value.

Experiments:
Type in all cases: functional
Klebsiella pneumoniae [1] = test: Antibacterial activity against Klebsiella pneumoniae 14-4 after 18 to 24 hrs
How it was run: (§1)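 MIC by standard NCCLS reference procedure (M100-S11); lowest concentration of compound inhibiting visible bacterial growth after incubation at 35 °C for 18–24 h, read as complete inhibition of growth. Ciprofloxacin, levofloxacin and moxifloxacin run alongside as reference agents.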

Escherichia coli [2] = test: Antibacterial activity against Escherichia coli 14-1 after 18 to 24 hrs; how it was run: as §1
[3] = tested on: Staphylococcus epidermidis; test: Antibacterial activity against methicillin-resistant Staphylococcus epidermidis 14-21 after 18 to 24 hrs
Staphylococcus aureus [4] = test: Antibacterial activity against methicillin-sensitive Staphylococcus aureus 14-1 after 18 to 24 hrs; how it was run: as §1
Klebsiella pneumoniae [5] = test: Antibacterial activity against Klebsiella pneumoniae 14-2 after 18 to 24 hrs; how it was run: as §1
Streptococcus pneumoniae = test: Antibacterial activity against Streptococcus pneumoniae ATCC 19615 after 18 to 24 hrs; how it was run: as §1
[6] = tested on: Mycobacterium tuberculosis; test: Antimycobacterial activity against Mycobacterium tuberculosis H37Rv ATCC 27294 by alamar blue assay
How it was run: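 Microplate Alamar Blue Assay; MIC is the lowest concentration giving ≥90% reduction in fluorescence relative to the mean of replicate bacterium-only controls. MDR strain 6133 is resistant to isoniazid and rifampicin.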

Escherichia coli [7] = test: Antibacterial activity against Escherichia coli ATCC 25922 after 18 to 24 hrs; how it was run: as §1
Enterococcus faecium [8] = test: Antibacterial activity against Enterococcus faecium 14-2 after 18 to 24 hrs; how it was run: as §1
[9] = tested on: Staphylococcus epidermidis; test: Antibacterial activity against methicillin-sensitive Staphylococcus epidermidis 14-2 after 18 to 24 hrs; how it was run: as §1
Staphylococcus aureus [10] = test: Antibacterial activity against Staphylococcus aureus CMCC 26003 after 18 to 24 hrs; how it was run: as §1
Enterococcus faecalis [11] = test: Antibacterial activity against Enterococcus faecalis 14-2 after 18 to 24 hrs; how it was run: as §1
Enterococcus faecium [12] = test: Antibacterial activity against Enterococcus faecium 14-6 after 18 to 24 hrs; how it was run: as §1
Enterococcus faecalis [13] = test: Antibacterial activity against Enterococcus faecalis 14-1 after 18 to 24 hrs; how it was run: as §1
Pseudomonas aeruginosa [14] = test: Antibacterial activity against Pseudomonas aeruginosa 14-16 after 18 to 24 hrs; how it was run: as §1
Klebsiella pneumoniae [15] = test: Antibacterial activity against ESBL-positive Klebsiella pneumoniae 14-17 after 18 to 24 hrs; how it was run: as §1
[16] = tested on: Staphylococcus epidermidis; test: Antibacterial activity against methicillin-resistant Staphylococcus epidermidis 14-37 after 18 to 24 hrs
[17] = tested on: Staphylococcus epidermidis; test: Antibacterial activity against methicillin-resistant Staphylococcus epidermidis 14-22 after 18 to 24 hrs
Pseudomonas aeruginosa [18] = test: Antibacterial activity against Pseudomonas aeruginosa ATCC 27853 after 18 to 24 hrs; how it was run: as §1
Enterococcus faecium [19] = test: Antibacterial activity against Enterococcus faecium 14-5 after 18 to 24 hrs; how it was run: as §1
Escherichia coli [20] = test: Antibacterial activity against ESBL-positive Escherichia coli 14-1 after 18 to 24 hrs; how it was run: as §1
Staphylococcus aureus [21] = test: Antibacterial activity against methicillin-sensitive Staphylococcus aureus 14-2 after 18 to 24 hrs; how it was run: as §1
Pseudomonas aeruginosa [22] = test: Antibacterial activity against Pseudomonas aeruginosa 14-19 after 18 to 24 hrs; how it was run: as §1
Staphylococcus aureus [23] = test: Antibacterial activity against methicillin-sensitive Staphylococcus aureus 14-3 after 18 to 24 hrs; how it was run: as §1
Pseudomonas aeruginosa [24] = test: Antibacterial activity against Pseudomonas aeruginosa 14-14 after 18 to 24 hrs; how it was run: as §1
Klebsiella pneumoniae [25] = test: Antibacterial activity against Klebsiella pneumoniae 14-3 after 18 to 24 hrs; how it was run: as §1
Staphylococcus aureus [26] = test: Antibacterial activity against methicillin-resistant Staphylococcus aureus 14-4 after 18 to 24 hrs
Klebsiella pneumoniae [27] = test: Antibacterial activity against ESBL-positive Klebsiella pneumoniae 14-19 after 18 to 24 hrs; how it was run: as §1
Escherichia coli [28] = test: Antibacterial activity against Escherichia coli 14-2 after 18 to 24 hrs; how it was run: as §1
Escherichia coli [29] = test: Antibacterial activity against ESBL-positive Escherichia coli 14-2 after 18 to 24 hrs; how it was run: as §1
Staphylococcus aureus [30] = test: Antibacterial activity against methicillin-resistant Staphylococcus aureus 14-5 after 18 to 24 hrs
Enterococcus faecium [31] = test: Antibacterial activity against Enterococcus faecium 14-1 after 18 to 24 hrs; how it was run: as §1
Klebsiella pneumoniae [32] = test: Antibacterial activity against ESBL-positive Klebsiella pneumoniae 14-18 after 18 to 24 hrs; how it was run: as §1
[33] = tested on: Staphylococcus epidermidis; test: Antibacterial activity against methicillin-resistant Staphylococcus epidermidis 14-39 after 18 to 24 hrs
Staphylococcus aureus [34] = test: Antibacterial activity against methicillin-sensitive Staphylococcus aureus 14-4 after 18 to 24 hrs; how it was run: as §1
Pseudomonas aeruginosa [35] = test: Antibacterial activity against Pseudomonas aeruginosa 14-9 after 18 to 24 hrs; how it was run: as §1
Klebsiella pneumoniae [36] = test: Antibacterial activity against Klebsiella pneumoniae 14-1 after 18 to 24 hrs; how it was run: as §1
Pseudomonas aeruginosa [37] = test: Antibacterial activity against Pseudomonas aeruginosa 14-15 after 18 to 24 hrs; how it was run: as §1

SMILES: CC1(CN)CN(c2nc3c(cc2F)c(=O)c(C(=O)O)cn3[C@@H]2C[C@@H]2F)C/C1=N\OCc1ccccc1 (some centres undefined)
- MIC (Klebsiella pneumoniae [1]): > 128 µg/mL
- MIC (Escherichia coli [2]): > 128 µg/mL
- MIC [3]: 4 µg/mL (≈ 8.04 µM)
- MIC (Staphylococcus aureus [4]): 2 µg/mL (≈ 4.02 µM)
- MIC (Klebsiella pneumoniae [5]): > 128 µg/mL
- MIC (Streptococcus pneumoniae): < 0.008 µg/mL
- MIC90 [6]: 0.514 µg/mL (≈ 1.03 µM)
- MIC (Escherichia coli [7]): 0.125 µg/mL (≈ 0.251 µM)
- MIC (Enterococcus faecium [8]): 4 µg/mL (≈ 8.04 µM)
- MIC [9]: 16 µg/mL (≈ 32.2 µM)
- MIC (Staphylococcus aureus [10]): < 0.008 µg/mL
- MIC (Enterococcus faecalis [11]): 0.25 µg/mL (≈ 0.503 µM)
- MIC (Enterococcus faecium [12]): 8 µg/mL (≈ 16.1 µM)
- MIC (Enterococcus faecalis [13]): 32 µg/mL (≈ 64.3 µM)
- MIC (Pseudomonas aeruginosa [14]): 32 µg/mL (≈ 64.3 µM)
- MIC (Klebsiella pneumoniae [15]): 16 µg/mL (≈ 32.2 µM)
- MIC [16]: 16 µg/mL (≈ 32.2 µM)
- MIC [17]: 4 µg/mL (≈ 8.04 µM)
- MIC (Pseudomonas aeruginosa [18]): 8 µg/mL (≈ 16.1 µM)
- MIC (Enterococcus faecium [19]): 8 µg/mL (≈ 16.1 µM)
- MIC (Escherichia coli [20]): 8 µg/mL (≈ 16.1 µM)
- MIC (Staphylococcus aureus [21]): < 0.008 µg/mL
- MIC (Pseudomonas aeruginosa [22]): 8 µg/mL (≈ 16.1 µM)
- MIC (Staphylococcus aureus [23]): < 0.008 µg/mL
- MIC (Pseudomonas aeruginosa [24]): 32 µg/mL (≈ 64.3 µM)
- MIC (Klebsiella pneumoniae [25]): 128 µg/mL (≈ 257 µM)
- MIC (Staphylococcus aureus [26]): 8 µg/mL (≈ 16.1 µM)
- MIC (Klebsiella pneumoniae [27]): 64 µg/mL (≈ 129 µM)
- MIC (Escherichia coli [28]): > 128 µg/mL
- MIC (Escherichia coli [29]): > 128 µg/mL
- MIC (Staphylococcus aureus [30]): 4 µg/mL (≈ 8.04 µM)
- MIC (Enterococcus faecium [31]): 4 µg/mL (≈ 8.04 µM)
- MIC (Klebsiella pneumoniae [32]): 32 µg/mL (≈ 64.3 µM)
- MIC [33]: 16 µg/mL (≈ 32.2 µM)
- MIC (Staphylococcus aureus [34]): < 0.008 µg/mL
- MIC (Pseudomonas aeruginosa [35]): 16 µg/mL (≈ 32.2 µM)
- MIC (Klebsiella pneumoniae [36]): 128 µg/mL (≈ 257 µM)
- MIC (Pseudomonas aeruginosa [37]): 32 µg/mL (≈ 64.3 µM)

SMILES: CO/N=C1\CN(c2nc3c(cc2F)c(=O)c(C(=O)O)cn3[C@@H]2C[C@@H]2F)CC1(C)N (some centres undefined)
- MIC (Klebsiella pneumoniae [1]): > 128 µg/mL
- MIC (Escherichia coli [2]): > 128 µg/mL
- MIC [3]: 128 µg/mL (≈ 314 µM)
- MIC (Staphylococcus aureus [4]): 16 µg/mL (≈ 39.3 µM)
- MIC (Klebsiella pneumoniae [5]): > 128 µg/mL
- MIC (Streptococcus pneumoniae): 0.25 µg/mL (≈ 0.614 µM)
- MIC90 [6]: 0.392 µg/mL (≈ 0.962 µM)
- MIC (Escherichia coli [7]): 0.5 µg/mL (≈ 1.23 µM)
- MIC (Enterococcus faecium [8]): > 128 µg/mL
- MIC [9]: > 128 µg/mL
- MIC (Staphylococcus aureus [10]): 0.25 µg/mL (≈ 0.614 µM)
- MIC (Enterococcus faecalis [11]): 2 µg/mL (≈ 4.91 µM)
- MIC (Enterococcus faecium [12]): > 128 µg/mL
- MIC (Enterococcus faecalis [13]): 128 µg/mL (≈ 314 µM)
- MIC (Pseudomonas aeruginosa [14]): 32 µg/mL (≈ 78.6 µM)
- MIC (Klebsiella pneumoniae [15]): 16 µg/mL (≈ 39.3 µM)
- MIC [16]: 32 µg/mL (≈ 78.6 µM)
- MIC [17]: 32 µg/mL (≈ 78.6 µM)
- MIC (Pseudomonas aeruginosa [18]): 8 µg/mL (≈ 19.6 µM)
- MIC (Enterococcus faecium [19]): > 128 µg/mL
- MIC (Escherichia coli [20]): 32 µg/mL (≈ 78.6 µM)
- MIC (Staphylococcus aureus [21]): 0.5 µg/mL (≈ 1.23 µM)
- MIC (Pseudomonas aeruginosa [22]): 32 µg/mL (≈ 78.6 µM)
- MIC (Staphylococcus aureus [23]): 0.5 µg/mL (≈ 1.23 µM)
- MIC (Pseudomonas aeruginosa [24]): 32 µg/mL (≈ 78.6 µM)
- MIC (Klebsiella pneumoniae [25]): > 128 µg/mL
- MIC (Staphylococcus aureus [26]): 128 µg/mL (≈ 314 µM)
- MIC (Klebsiella pneumoniae [27]): > 128 µg/mL
- MIC (Escherichia coli [28]): > 128 µg/mL
- MIC (Escherichia coli [29]): > 128 µg/mL
- MIC (Staphylococcus aureus [30]): 128 µg/mL (≈ 314 µM)
- MIC (Enterococcus faecium [31]): > 128 µg/mL
- MIC (Klebsiella pneumoniae [32]): 32 µg/mL (≈ 78.6 µM)
- MIC [33]: 64 µg/mL (≈ 157 µM)
- MIC (Staphylococcus aureus [34]): 0.5 µg/mL (≈ 1.23 µM)
- MIC (Pseudomonas aeruginosa [35]): 16 µg/mL (≈ 39.3 µM)
- MIC (Klebsiella pneumoniae [36]): > 128 µg/mL
- MIC (Pseudomonas aeruginosa [37]): 32 µg/mL (≈ 78.6 µM)

SMILES: CCO/N=C1\CN(c2nc3c(cc2F)c(=O)c(C(=O)O)cn3[C@@H]2C[C@@H]2F)CC1(C)N (some centres undefined)
- MIC (Klebsiella pneumoniae [1]): > 128 µg/mL
- MIC (Escherichia coli [2]): > 128 µg/mL
- MIC [3]: 64 µg/mL (≈ 152 µM)
- MIC (Staphylococcus aureus [4]): 64 µg/mL (≈ 152 µM)
- MIC (Klebsiella pneumoniae [5]): > 128 µg/mL
- MIC (Streptococcus pneumoniae): 0.25 µg/mL (≈ 0.593 µM)
- MIC90 [6]: 0.42 µg/mL (≈ 0.997 µM)
- MIC (Escherichia coli [7]): 1 µg/mL (≈ 2.37 µM)
- MIC (Enterococcus faecium [8]): > 128 µg/mL
- MIC [9]: > 128 µg/mL
- MIC (Staphylococcus aureus [10]): 0.25 µg/mL (≈ 0.593 µM)
- MIC (Enterococcus faecalis [11]): 2 µg/mL (≈ 4.75 µM)
- MIC (Enterococcus faecium [12]): > 128 µg/mL
- MIC (Enterococcus faecalis [13]): 128 µg/mL (≈ 304 µM)
- MIC (Pseudomonas aeruginosa [14]): 32 µg/mL (≈ 75.9 µM)
- MIC (Klebsiella pneumoniae [15]): 32 µg/mL (≈ 75.9 µM)
- MIC [16]: 32 µg/mL (≈ 75.9 µM)
- MIC [17]: 32 µg/mL (≈ 75.9 µM)
- MIC (Pseudomonas aeruginosa [18]): 16 µg/mL (≈ 38 µM)
- MIC (Enterococcus faecium [19]): > 128 µg/mL
- MIC (Escherichia coli [20]): 32 µg/mL (≈ 75.9 µM)
- MIC (Staphylococcus aureus [21]): 0.25 µg/mL (≈ 0.593 µM)
- MIC (Pseudomonas aeruginosa [22]): 64 µg/mL (≈ 152 µM)
- MIC (Staphylococcus aureus [23]): 0.5 µg/mL (≈ 1.19 µM)
- MIC (Pseudomonas aeruginosa [24]): 32 µg/mL (≈ 75.9 µM)
- MIC (Klebsiella pneumoniae [25]): 128 µg/mL (≈ 304 µM)
- MIC (Staphylococcus aureus [26]): 64 µg/mL (≈ 152 µM)
- MIC (Klebsiella pneumoniae [27]): 128 µg/mL (≈ 304 µM)
- MIC (Escherichia coli [28]): > 128 µg/mL
- MIC (Escherichia coli [29]): > 128 µg/mL
- MIC (Staphylococcus aureus [30]): 128 µg/mL (≈ 304 µM)
- MIC (Enterococcus faecium [31]): > 128 µg/mL
- MIC (Klebsiella pneumoniae [32]): 32 µg/mL (≈ 75.9 µM)
- MIC [33]: 128 µg/mL (≈ 304 µM)
- MIC (Staphylococcus aureus [34]): 1 µg/mL (≈ 2.37 µM)
- MIC (Pseudomonas aeruginosa [35]): 16 µg/mL (≈ 38 µM)
- MIC (Klebsiella pneumoniae [36]): 128 µg/mL (≈ 304 µM)
- MIC (Pseudomonas aeruginosa [37]): 32 µg/mL (≈ 75.9 µM)
